Source: ChEMBL document CHEMBL4196006, “Aryl thiosemicarbazones for the treatment of trypanosomatidic infections” (Eur J Med Chem, 2018)
Active and inactive are the calls of the source. The rule behind the calls is not given here.

Tests used:
Trypanosoma brucei [1] = test: Antitrypanosomal activity against Trypanosoma brucei Lister 427 bloodstream form assessed as parasite growth inhibition at 50 uM after 72 hrs by SYBR Green assay relative to control; format: functional; settings: for inhibition of growth at 50 µM: Lister 427, 72 h, read-out: GI
Leishmania infantum = test: Antileishmanial activity against Leishmania infantum amastigote form assessed as parasite growth inhibition at 50 uM after 72 hrs by steady-Glo reagent based assay relative to control; format: functional; settings: for inhibition of growth at 50 µM: read-out: GI
Outline: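 Intramacrophage L. infantum amastigotes in THP-1-derived macrophages, tested at 50 μM or in dose-response. Plates held 72 h at 37 °C, 5% CO2. Medium was replaced by PBS, macrophages lysed, and parasites read by Steady-Glo luminescence. High-content imaging gave host cell number, infection ratio (infected/total cells) and parasites per infected cell. Values are means of at least two independent experiments.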

Trypanosoma cruzi [2] = test: Antitrypanosomal activity against Trypanosoma cruzi amastigote form infected in human U2OS cells assessed as parasite growth inhibition at 50 uM after 72 hrs relative to control; format: functional; settings: read-out: GI
Outline: (§1)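 U2OS monolayers grown for 24 h, then infected with tissue-derived trypomastigotes of T. cruzi Y strain. Compounds were added 24 h after infection at 50 μM (single-point) or in dose-response, with 72 h exposure. Plates were fixed, stained and analysed by high-content imaging; activity was normalized to infected and non-infected controls. Means of at least two experiments; benznidazole as reference.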

Trypanosoma cruzi [3] = test: Antitrypanosomal activity against Trypanosoma cruzi amastigote form infected in human U2OS cells assessed as parasite growth inhibition after 72 hrs; format: functional, organism-based; outline: as §1
Trypanosoma brucei [4] = test: Antitrypanosomal activity against Trypanosoma brucei Lister 427 bloodstream form at 10 uM after 72 hrs by resazurin dye-based assay relative to control; format: functional
Trypanosoma brucei [5] = test: Potentiation of methotrexate-induced antitrypanosomal activity against Trypanosoma brucei Lister 427 bloodstream form at 10 uM after 72 hrs by resazurin dye-based assay relative to control; format: functional
CYP1A2 = biological target: T1, CYP1A2 (Homo sapiens, UniProt P05177); test: Inhibition of human microsomal CYP1A2 expressed in baculovirus infected BTI-TN-5B1-4 cells at 10 uM incubated for 30 mins by luciferase assay relative to control; format: ADME
T1 sequence (P05177 whole entry): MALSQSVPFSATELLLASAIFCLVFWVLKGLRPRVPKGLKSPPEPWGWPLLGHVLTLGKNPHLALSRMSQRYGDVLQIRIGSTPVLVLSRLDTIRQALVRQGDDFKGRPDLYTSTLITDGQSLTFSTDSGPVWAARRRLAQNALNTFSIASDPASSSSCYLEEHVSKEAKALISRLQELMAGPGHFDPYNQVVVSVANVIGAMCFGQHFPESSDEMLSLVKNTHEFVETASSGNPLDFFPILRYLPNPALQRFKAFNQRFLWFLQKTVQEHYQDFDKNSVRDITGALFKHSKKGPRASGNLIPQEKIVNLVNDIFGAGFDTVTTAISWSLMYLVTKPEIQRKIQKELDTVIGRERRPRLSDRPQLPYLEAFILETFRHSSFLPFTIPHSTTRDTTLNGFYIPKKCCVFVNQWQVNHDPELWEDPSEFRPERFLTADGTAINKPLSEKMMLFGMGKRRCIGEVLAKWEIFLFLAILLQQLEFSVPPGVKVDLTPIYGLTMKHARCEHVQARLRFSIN
Outline: (§2)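 CYP1A2, 2C9, 2C19, 2D6 and 3A4 in microsomes from baculovirus-infected insect cells, each with a P450-Glo luminogenic substrate. Inhibition read as loss of light; single-point at 10 μM, triplicate.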

Trypanosoma brucei [6] = test: Potentiation of methotrexate-induced antitrypanosomal activity against Trypanosoma brucei Lister 427 bloodstream form at 10 uM after 72 hrs by resazurin dye-based assay; format: functional
hERG (KCNH2) = hERG (KCNH2) (Homo sapiens, UniProt Q12809); test: Inhibition of human ERG at 10 uM incubated for 2 hrs by fluorescence polarisation assay relative to control
CYP2C9 = CYP2C9 (Homo sapiens, UniProt P11712); test: Inhibition of human microsomal CYP2C9 expressed in baculovirus infected BTI-TN-5B1-4 cells at 10 uM incubated for 30 mins by luciferase assay relative to control; format: ADME; outline: as §2
CYP2C19 = CYP2C19 (Homo sapiens, UniProt P33261); test: Inhibition of human microsomal CYP2C19 expressed in baculovirus infected BTI-TN-5B1-4 cells at 10 uM incubated for 30 mins by luciferase assay relative to control; format: ADME; outline: as §2
CYP2D6 = CYP2D6 (Homo sapiens, UniProt P10635); test: Inhibition of human microsomal CYP2D6 expressed in baculovirus infected BTI-TN-5B1-4 cells at 10 uM incubated for 30 mins by luciferase assay relative to control; format: ADME; outline: as §2
CYP3A4 = CYP3A4 (Homo sapiens, UniProt P08684); test: Inhibition of human microsomal CYP3A4 expressed in baculovirus infected BTI-TN-5B1-4 cells at 10 uM incubated for 30 mins by luciferase assay relative to control; format: ADME; outline: as §2
Aurora kinase B = Aurora kinase B (Homo sapiens, UniProt Q96GD4); test: Inhibition of recombinant full-length human aurora B kinase expressed in baculovirus system at 10 uM using MBP as substrate incubated for 45 mins by ADP-glo kinase assay; settings: probe MBP
Outline: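 Aurora B activity measured as ADP formation via coupled luciferase ADP-Glo luminescence; single-point at 10 μM, triplicate.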

[7] = Cytotoxicity against human 786-O cells assessed as inhibition of mitochondrial viability at 10 uM after 6 hrs by CMXRos staining based assay relative to control; format: cell-based, 786-0; settings: read-out: INH
Outline: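 Mitochondrial toxicity monitored by MitoTracker Red CMXRos uptake and high-content imaging; compound at 10 μM, triplicate.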

[8] = Cytotoxicity against human THP1 cells assessed as viable cells at 100 uM after 72 hrs by MTT assay relative to control; format: cell-based, THP-1; settings: read-out: Activity
Outline: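 THP-1-derived macrophages exposed to compounds for 72 h, tested at 100 μM or in dose-response; viability read by MTT colorimetric assay.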

[9] = Cytotoxicity against human U2OS cells assessed as viable cells at 50 uM after 72 hrs by MTT assay relative to control; format: cell-based; settings: read-out: Activity
[10] = Selectivity index, ratio of CC50 for human U2OS cells to EC50 for Trypanosoma cruzi amastigote form; format: toxicity; settings: read-out: Ratio CC50/EC50
Outline: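 Selectivity index = CC50 in the human host or cytotoxicity cell line divided by parasite EC50.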

[11] = biological target: T2, Pteridine reductase, putative (Trypanosoma brucei) (UniProt Q581W1); test: Inhibition of Trypanosoma brucei PTR1 at 50 uM using H2B as substrate in presence of NADPH by photometric analysis relative to control
T2 sequence (whole entry): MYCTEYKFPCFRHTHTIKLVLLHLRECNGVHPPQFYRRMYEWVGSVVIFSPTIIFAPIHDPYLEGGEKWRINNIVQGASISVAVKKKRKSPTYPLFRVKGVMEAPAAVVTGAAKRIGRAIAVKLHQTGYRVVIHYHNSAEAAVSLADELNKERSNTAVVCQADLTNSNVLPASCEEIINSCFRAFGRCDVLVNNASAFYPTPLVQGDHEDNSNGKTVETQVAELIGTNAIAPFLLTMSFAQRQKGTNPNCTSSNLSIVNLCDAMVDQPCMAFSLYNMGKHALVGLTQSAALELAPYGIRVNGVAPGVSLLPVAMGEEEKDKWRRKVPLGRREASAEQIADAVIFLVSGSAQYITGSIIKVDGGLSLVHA

[12] = biological target: T3, Pteridine reductase 1 (Leishmania major) (UniProt Q01782); test: Inhibition of Leishmania major PTR1 at 50 uM using H2B as substrate in presence of NADPH by photometric analysis relative to control
T3 sequence (whole entry): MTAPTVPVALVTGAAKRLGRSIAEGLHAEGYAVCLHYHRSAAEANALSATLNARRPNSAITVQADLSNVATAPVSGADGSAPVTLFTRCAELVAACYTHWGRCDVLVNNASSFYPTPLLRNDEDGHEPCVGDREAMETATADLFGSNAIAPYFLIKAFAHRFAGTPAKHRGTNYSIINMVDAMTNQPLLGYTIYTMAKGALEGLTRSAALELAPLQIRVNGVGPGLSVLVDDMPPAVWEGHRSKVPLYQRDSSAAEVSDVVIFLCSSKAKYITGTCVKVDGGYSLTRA

[13] = Cytotoxicity against human U2OS cells assessed as decrease in viable cells after 72 hrs by cell number count in anti-T. cruzi high content imaging assay; settings: U2OS cells
[14] = Cytotoxicity against human A549 cells assessed as growth inhibition at 10 uM after 48 hrs by CellTiter-Glo assay relative to control; values are per cent of control; settings: A549 cells
[15] = Cytotoxicity against human WI38 cells assessed as growth inhibition at 10 uM after 48 hrs by CellTiter-Glo assay relative to control; values are per cent of control; settings: WI38 cells
Trypanosoma brucei [16] = test: Antitrypanosomal activity against Trypanosoma brucei Lister 427 bloodstream form after 72 hrs by SYBR Green assay; format: functional, organism-based; settings: Lister 427, 72 h

Sequence of hERG (KCNH2) (Q12809 whole entry): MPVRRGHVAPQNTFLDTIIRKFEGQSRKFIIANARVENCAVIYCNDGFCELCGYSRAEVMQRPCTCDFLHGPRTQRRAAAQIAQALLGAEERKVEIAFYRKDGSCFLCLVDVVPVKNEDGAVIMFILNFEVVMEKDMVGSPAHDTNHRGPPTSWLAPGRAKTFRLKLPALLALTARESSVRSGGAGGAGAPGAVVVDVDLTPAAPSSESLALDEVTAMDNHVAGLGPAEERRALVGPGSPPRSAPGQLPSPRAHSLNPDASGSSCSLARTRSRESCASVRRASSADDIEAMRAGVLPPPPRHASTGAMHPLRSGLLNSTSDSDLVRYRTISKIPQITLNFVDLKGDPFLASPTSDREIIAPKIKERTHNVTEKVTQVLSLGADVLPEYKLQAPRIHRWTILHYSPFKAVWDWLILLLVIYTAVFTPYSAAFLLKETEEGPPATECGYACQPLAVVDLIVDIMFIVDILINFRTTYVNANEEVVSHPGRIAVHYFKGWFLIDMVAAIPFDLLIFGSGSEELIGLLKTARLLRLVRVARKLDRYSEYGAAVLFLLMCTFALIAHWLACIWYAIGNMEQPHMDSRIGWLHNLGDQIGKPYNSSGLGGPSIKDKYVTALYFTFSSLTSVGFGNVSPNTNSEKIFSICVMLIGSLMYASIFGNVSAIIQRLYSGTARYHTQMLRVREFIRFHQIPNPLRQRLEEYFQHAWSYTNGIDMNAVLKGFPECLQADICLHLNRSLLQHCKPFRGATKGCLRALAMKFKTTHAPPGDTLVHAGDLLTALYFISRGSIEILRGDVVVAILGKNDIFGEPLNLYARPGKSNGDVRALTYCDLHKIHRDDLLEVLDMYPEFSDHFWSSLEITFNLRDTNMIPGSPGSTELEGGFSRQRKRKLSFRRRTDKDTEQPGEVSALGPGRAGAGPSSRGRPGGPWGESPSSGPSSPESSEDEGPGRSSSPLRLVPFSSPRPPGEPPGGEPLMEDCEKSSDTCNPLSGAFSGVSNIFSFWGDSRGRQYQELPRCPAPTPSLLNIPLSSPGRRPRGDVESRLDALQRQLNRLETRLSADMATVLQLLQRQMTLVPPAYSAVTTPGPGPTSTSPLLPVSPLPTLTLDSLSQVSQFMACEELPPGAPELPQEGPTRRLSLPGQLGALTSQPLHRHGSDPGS
Sequence of CYP2C19 (P33261 whole entry): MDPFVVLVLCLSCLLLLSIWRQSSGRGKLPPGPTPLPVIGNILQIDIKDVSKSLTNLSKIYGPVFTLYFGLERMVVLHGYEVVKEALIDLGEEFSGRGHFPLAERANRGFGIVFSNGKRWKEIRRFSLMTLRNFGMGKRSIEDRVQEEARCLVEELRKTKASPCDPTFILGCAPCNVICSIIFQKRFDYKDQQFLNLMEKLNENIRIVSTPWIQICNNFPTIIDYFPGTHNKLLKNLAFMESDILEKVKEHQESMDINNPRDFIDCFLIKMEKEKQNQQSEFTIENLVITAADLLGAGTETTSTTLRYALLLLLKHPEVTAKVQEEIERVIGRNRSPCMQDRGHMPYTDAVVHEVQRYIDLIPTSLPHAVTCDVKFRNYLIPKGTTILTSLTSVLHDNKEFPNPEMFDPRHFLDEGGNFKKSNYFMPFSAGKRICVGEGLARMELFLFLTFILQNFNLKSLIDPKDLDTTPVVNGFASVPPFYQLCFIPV
Sequence of CYP2C9 (P11712 whole entry): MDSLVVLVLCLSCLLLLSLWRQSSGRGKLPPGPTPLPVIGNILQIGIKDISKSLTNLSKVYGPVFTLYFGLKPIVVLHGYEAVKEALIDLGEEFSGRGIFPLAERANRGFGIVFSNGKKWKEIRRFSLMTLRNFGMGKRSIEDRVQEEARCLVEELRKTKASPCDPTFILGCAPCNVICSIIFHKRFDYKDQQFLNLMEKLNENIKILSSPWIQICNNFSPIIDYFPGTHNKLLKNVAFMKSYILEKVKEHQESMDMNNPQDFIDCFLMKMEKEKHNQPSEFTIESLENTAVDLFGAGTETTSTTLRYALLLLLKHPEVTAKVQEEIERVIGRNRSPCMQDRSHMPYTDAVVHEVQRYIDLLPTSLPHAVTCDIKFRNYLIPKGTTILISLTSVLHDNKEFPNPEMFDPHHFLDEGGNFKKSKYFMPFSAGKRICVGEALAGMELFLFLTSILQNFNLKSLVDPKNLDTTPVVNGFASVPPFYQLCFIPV
Sequence of Aurora kinase B (Q96GD4 whole entry): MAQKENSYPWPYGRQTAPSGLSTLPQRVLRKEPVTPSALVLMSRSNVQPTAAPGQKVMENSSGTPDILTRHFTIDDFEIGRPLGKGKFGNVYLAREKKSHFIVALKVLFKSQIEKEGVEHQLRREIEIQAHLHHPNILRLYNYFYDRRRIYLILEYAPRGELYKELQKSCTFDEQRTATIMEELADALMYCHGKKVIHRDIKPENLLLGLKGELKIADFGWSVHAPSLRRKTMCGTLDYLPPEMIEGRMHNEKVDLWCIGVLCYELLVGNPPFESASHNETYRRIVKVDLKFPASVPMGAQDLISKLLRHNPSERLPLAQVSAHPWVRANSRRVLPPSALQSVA
Sequence of CYP2D6 (P10635 whole entry): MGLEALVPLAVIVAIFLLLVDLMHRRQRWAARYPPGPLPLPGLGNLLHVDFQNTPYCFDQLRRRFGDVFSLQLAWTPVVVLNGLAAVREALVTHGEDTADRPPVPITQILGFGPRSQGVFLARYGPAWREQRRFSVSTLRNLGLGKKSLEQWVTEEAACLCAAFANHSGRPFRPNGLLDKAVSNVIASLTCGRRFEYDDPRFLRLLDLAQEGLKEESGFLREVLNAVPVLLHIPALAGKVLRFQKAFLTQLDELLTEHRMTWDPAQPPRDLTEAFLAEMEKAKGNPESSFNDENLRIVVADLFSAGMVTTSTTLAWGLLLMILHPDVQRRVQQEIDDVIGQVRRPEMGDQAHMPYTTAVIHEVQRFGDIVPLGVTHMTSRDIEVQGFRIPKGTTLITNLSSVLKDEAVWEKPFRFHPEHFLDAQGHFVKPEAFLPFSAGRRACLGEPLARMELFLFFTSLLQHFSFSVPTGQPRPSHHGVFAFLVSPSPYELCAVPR
Sequence of CYP3A4 (P08684 whole entry): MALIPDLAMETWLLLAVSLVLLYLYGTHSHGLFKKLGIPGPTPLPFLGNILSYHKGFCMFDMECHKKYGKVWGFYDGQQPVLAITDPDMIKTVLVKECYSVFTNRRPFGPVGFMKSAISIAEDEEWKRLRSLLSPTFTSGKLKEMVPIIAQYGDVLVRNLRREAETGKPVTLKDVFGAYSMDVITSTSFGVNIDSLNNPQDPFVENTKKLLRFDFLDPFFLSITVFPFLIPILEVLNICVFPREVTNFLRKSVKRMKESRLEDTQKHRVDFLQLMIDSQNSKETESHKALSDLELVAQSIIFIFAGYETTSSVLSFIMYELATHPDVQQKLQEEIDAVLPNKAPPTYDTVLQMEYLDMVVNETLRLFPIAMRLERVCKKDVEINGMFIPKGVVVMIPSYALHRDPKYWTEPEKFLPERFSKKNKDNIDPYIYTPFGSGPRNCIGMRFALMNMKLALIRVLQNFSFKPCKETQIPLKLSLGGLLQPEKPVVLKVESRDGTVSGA

Compound | growth inhibition (GI) (Leishmania infantum) | inhibition of growth at 50 µM (Trypanosoma cruzi [2]) [%] | Activity (Trypanosoma brucei [4]) [%] | Activity (Trypanosoma brucei [5]) [%] | inhibition at 0.5 h, 10 µM (CYP1A2) [%] | PF (Trypanosoma brucei [6]) | inhibition at 2 h, 10 µM (hERG (KCNH2)) [%] | inhibition at 0.5 h, 10 µM (CYP2C9) [%] | inhibition at 0.5 h, 10 µM (CYP2C19) [%] | inhibition at 0.5 h, 10 µM (CYP2D6) [%] | inhibition at 0.5 h, 10 µM (CYP3A4) [%] | inhibition at 0.75 h, 10 µM (Aurora kinase B) [%] | cytotoxicity at 6 h, 10 µM [7] [%] | viability at 72 h, 100 µM [8] [%] | viability at 72 h, 50 µM [9] [%] | inhibition [11] | inhibition [12] [%] | cell growth (% of control) at 48 h, 10 µM [14] [%] | cell growth (% of control) at 48 h, 10 µM [15] [%] | inhibition of growth at 50 µM (Trypanosoma brucei [1]) [%] | other results
NC(=S)N/N=C/c1ccc(-c2ccccc2)cc1 | inactive | 95.2 | 19.33 | 80.67 | 76.6 | 1.85 | 38.5 | 98.4 | 32.1 | 26.8 | -16.1 | -35.7 | 16.1 | 46.4 | 116 | inactive | 3.57 | 138 | 104 |  | growth inhibition (GI) (Trypanosoma brucei [1]): inactive; EC50 (Trypanosoma cruzi [3]): 4.17 µM; selectivity ratio [10]: > 1; CC50 at 72 h [13]: > 44 µM
NC(=S)N/N=C/c1ccccc1O |  | 86.1 | 17.83 | 62.5 | 18.6 | 1.49 | 4.46 | -6.44 | -20.6 | -18.9 | -4.38 | 6.53 | -1.49 | 54.7 | 58 | 13.7% | 7.6 | 117 | 108 | 97.9 | inhibition of growth at 50 µM (Leishmania infantum): 24.1%; EC50 (Trypanosoma brucei [16]): 31.5 µM
NC(=S)N/N=C/c1ccc2ncccc2c1 |  | 53.8 | 3.83 | 91.17 | 25.2 | 3.25 | -13.2 | 3.32 | -34.6 | 2.28 | -13.5 | 0.46 | -6.48 | 63.7 | 72.5 | 11.2% | 12.2 | 145 | 143 | 84.2 | inhibition of growth at 50 µM (Leishmania infantum): 36%; EC50 (Trypanosoma brucei [16]): 34.4 µM
N/C(S)=N/N=C/c1cccc(Br)c1 | inactive | 90.8 | 0.83 | 61.17 | 66.6 | 2.44 | 10.7 | -7.51 | -35.9 | -14.4 | -19.8 | -16.2 | 0.71 | 79.3 | 57.3 | 14.9% | 18.4 | 130 | 120 | 44.1 | EC50 (Trypanosoma cruzi [3]): 2.29 µM; selectivity ratio [10]: > 1; CC50 at 72 h [13]: > 44 µM
